# Only some compounds are listed: those with a hit (about 2.5% of all), similar ones and a draw of the others.
# HTRA1 inh – blocks human HTRA1 serine peptidase; inhibition, % at 5.96 µM; recombinant HTRA1, FP-rhodamine activity-based probe, fluorescence polarization; 340,000 compounds, 0.5% hits; in the data active means inhibition above about 36%;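 further: 0% = enzyme with DMSO and 100% = wells lacking enzyme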
# SIAE inh – blocks human sialic acid acetylesterase | Q9HAT2 | SIAE FP-Rh probe binding, fluorescence polarization | inhibition, % at 9.66 µM | 370,000 compounds, 0.69% hits | AID 1053197;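 active means inhibition above a cutoff: mean of compounds within the control limits plus 3 SD of those, cut at about 17% in these data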;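 further: 0% = plate median of compound wells and 100% = probe without SIAE protein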
# ABHD4 inh – inhibits mouse alpha/beta hydrolase domain 4; AID 720543; purified mABHD4, FP-Rh probe fluorescence polarization; 370,000 compounds, 0.54% hits; Q8VD66; inhibition, % at 8.92 µM;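 active means inhibition exceeding the mean over every tested compound plus 3 SD, cut at about 30% in these data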;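 further: 0% = plate median of compound wells and 100% = S159A mutant with DMSO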
# Target sequence (Q8VD66 whole entry, looked up, the tested form may be a part): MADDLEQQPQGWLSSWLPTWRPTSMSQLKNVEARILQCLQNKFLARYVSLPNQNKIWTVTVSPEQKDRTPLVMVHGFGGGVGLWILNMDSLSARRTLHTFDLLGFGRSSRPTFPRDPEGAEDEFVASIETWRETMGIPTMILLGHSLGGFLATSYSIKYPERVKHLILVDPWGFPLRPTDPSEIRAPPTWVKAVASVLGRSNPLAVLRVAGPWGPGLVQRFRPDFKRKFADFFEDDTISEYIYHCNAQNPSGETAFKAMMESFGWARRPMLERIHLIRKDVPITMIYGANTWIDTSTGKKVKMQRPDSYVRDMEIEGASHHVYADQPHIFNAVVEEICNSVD
#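 Test system: mABHD4 protein | Buffer or medium: HEPES pH 7.0 buffer, 150 mM NaCl, 0.01% Pluronic F-127 | Probe or stimulus: FP-Rh fluorescent activity-based probe, added after compound pre-incubation | Timing: Pre-incubation 45 min, probe exposure 60 min, at 25 °C | Technique: Fluorescence polarization, excitation 525 nm, emission 598 nm, BODIPY TMR filters | Repeats: Single well per compound (singlicate)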
# PRMT1 inh – inhibitors of human PRMT1. 370,000 compounds, 1.3% hits. AID 652257. Q99873. inhibition, % at 2.79 µM. recombinant PRMT1, activity-based probe fluorescence polarization;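 active means inhibition above about 21% made by adding two undisclosed values, limit read from the data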
# Target sequence (Q99873 whole entry, looked up): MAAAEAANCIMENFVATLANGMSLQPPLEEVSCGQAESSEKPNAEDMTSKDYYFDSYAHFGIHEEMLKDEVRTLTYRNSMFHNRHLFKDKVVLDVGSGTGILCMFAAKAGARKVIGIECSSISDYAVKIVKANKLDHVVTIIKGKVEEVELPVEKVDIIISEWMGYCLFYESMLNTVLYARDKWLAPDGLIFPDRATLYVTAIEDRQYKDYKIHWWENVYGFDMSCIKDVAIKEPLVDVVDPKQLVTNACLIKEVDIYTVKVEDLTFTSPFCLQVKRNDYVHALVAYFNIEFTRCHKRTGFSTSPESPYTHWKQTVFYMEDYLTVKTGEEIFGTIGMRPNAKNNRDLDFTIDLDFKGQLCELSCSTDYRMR
# TCR CD3 inh – blocks the human TCR-CD3 interaction. AID 651800. 360,000 compounds, 0.37% hits. TAMRA-labeled TCR probe fluorescence, biochemical. inhibition, % at 9.4 µM;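 further: recombinant mutant TCR 2C K166C tagged with TAMRA read by polarization; 0% = receptor in buffer alone and 100% = receptor with positive control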
# HTRA1 conf – HTRA1 (human) inhibition, confirmation; shares compounds with HTRA1 inh; recombinant HTRA1, FP-rhodamine activity-based probe, fluorescence polarization; inhibition, % at 5.96 µM; 1,600 compounds, 66% hits; AID 540248;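 active means mean inhibition over three repeats above a set limit taken from the earlier primary screen, cut at about 37% in these data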;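 further: 0% = HTRA1 with DMSO and 100% = wells lacking HTRA1; inhibitors block probe binding so polarization drops and inhibition rises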
# BSA TAMRA ctr – interferes with TAMRA-BSA probe, flagging TCR-CD3 hits; shares compounds with TCR CD3 inh; TAMRA-labeled BSA probe fluorescence counterscreen; inhibition, % at 9.4 µM; 1,200 compounds, 10% hits; AID 652035; in the data active means inhibition above about 23%;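 further: 0% = buffer low control and 100% = reference high control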
# TCR-CD3 conf – confirmation of human TCR-CD3 interaction inhibitors. inhibition, % at 9.4 µM. shares compounds with TCR CD3 inh. TAMRA-labeled TCR probe fluorescence binding assay. AID 652036. 1,200 compounds, 48% hits
# PRMT1 confirm – confirmation of human PRMT1 inhibitors; shares compounds with PRMT1 inh; recombinant His-PRMT1, activity-based probe fluorescence polarization; inhibition, % at 2.79 µM; 3,300 compounds, 42% hits; AID 687036;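 active means mean inhibition across replicates above the hit cutoff derived for the earlier primary screen, cut at about 22% in these data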
# ABHD4 confirm – ABHD4 (mouse) inhibition, FP confirmation. 1,800 compounds, 55% hits. AID 720658. shares compounds with ABHD4 inh. purified mABHD4, FP-Rh probe fluorescence polarization. inhibition, % at 8.92 µM;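 active means mean inhibition across replicates above the hit cutoff set in the primary screen, cut at about 30% in these data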;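 further: 0% = wild-type ABHD4 with DMSO and 100% = catalytically dead S159A mutant with DMSO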
# SIAE confirm – confirmation of human SIAE inhibitors | shares compounds with SIAE inh | SIAE FP-Rh activity-based probe, fluorescence polarization | inhibition, % at 9.66 µM | 2,300 compounds, 13% hits;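 active means mean inhibition of the replicates above the hit cutoff set in the primary screen, cut at about 17% in these data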;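 further: 0% = SIAE with DMSO and probe and 100% = probe without SIAE; inhibitors lower polarization as more probe stays unbound to SIAE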
# * = called active by the depositor; nt = no result shown. Unless noted, no stated cut-off is given here; in the data, active means inhibition above about 19%; inactive means the rest.
SMILES,HTRA1 inh,SIAE inh,ABHD4 inh,PRMT1 inh,TCR CD3 inh,HTRA1 conf,ABHD4 confirm,others
CCCc1nnc(NC(=O)CCC(=O)N2CCN(C3c4ccccc4-c4ccccc43)CC2)s1,-8,3,3,-3,2,nt,nt,
Cc1cc2cc(CNS(=O)(=O)c3ccc4ccccc4c3)ccc2n1C,67*,26*,51*,5,58*,5,4,BSA TAMRA ctr=17;TCR-CD3 conf=10;SIAE confirm=-7
O=[N+]([O-])c1ccc(N/N=C/c2ccc[nH]2)cc1,45*,18*,-13,6,-17,57*,nt,SIAE confirm=-4
C/C(=C\C(=O)c1cccnc1)Nc1ccc(O)cc1,64*,26*,72*,20,89*,3,-5,BSA TAMRA ctr=5;TCR-CD3 conf=1;SIAE confirm=3
CN(/N=C\c1ccc(O)c(O)c1)c1nc(-c2ccccc2)cc(-c2ccccc2)n1,39*,35*,34*,-1,2,66*,123*,SIAE confirm=-22
O=C1C(N2CCOCC2)=Cc2cccc3cccc1c23,59*,49*,86*,101*,87*,39*,83*,BSA TAMRA ctr=70*;TCR-CD3 conf=47*;PRMT1 confirm=77*;SIAE confirm=27*
Cc1csc2ncc(C(=O)NC(C)c3ccccc3)c(=O)n12 (stereo not given),6,5,2,3,-8,nt,nt,
Cc1cc(C)c(S(=O)(=O)NCc2ccc3c(c2)cc(C)n3C)c(C)c1,60*,39*,55*,14,71*,-6,-10,BSA TAMRA ctr=30*;TCR-CD3 conf=26*;SIAE confirm=6
O=C(/C=C1\NC2(CCCC2)Cc2ccccc21)C(=O)N/N=C/c1ccc(O)c(O)c1,79*,29*,32*,6,28*,63*,8,SIAE confirm=-30
Cc1ccc(NC(=O)CS(=O)CC(=O)Nc2ccccc2-c2ccc(C)o2)cc1 (stereo not given),57*,33*,45*,51*,86*,-9,-2,BSA TAMRA ctr=6;TCR-CD3 conf=4;SIAE confirm=9
COc1ccc2ccccc2c1/C=N/NC(=O)c1cccc(Br)c1,-42,-11,-3,2,-3,nt,nt,
Oc1c(N=Nc2ccccc2)sc2ccccc12,-8,-5,-15,7,-10,nt,nt,
Cc1c(C)n(Cc2ccc(F)cc2)c2ccc(C(=O)NCCN3CCOCC3)cc12,7,0,-4,3,4,nt,nt,
O=C(CC1Sc2ccccc2NC1=O)NNc1ccc(Cl)cc1Cl (stereo not given),-10,-12,-10,8,-12,nt,nt,
Nc1nc(-c2ccccc2)c(N=Nc2ccccc2Cl)s1,73*,14,46*,1,11,115*,76*,
O=C1Nc2ccccc2S/C1=C/NCc1ccccc1Cl,2,13,1,20,0,nt,nt,
O=C(CCN1CCCCCC1)c1ccccc1,-4,1,5,-2,1,nt,nt,
O=C(CSc1n[nH]c(-c2ccccc2)n1)c1ccc(O)c(O)c1,72*,11,34*,15,9,66*,13,
CCn1c(CSc2nnc(-c3ccncc3)n2C)nc2cc(C(=O)O)ccc21,66*,28*,23,1,89*,56*,nt,BSA TAMRA ctr=155*;TCR-CD3 conf=109*;SIAE confirm=39*
O=C1CCCCC1Nc1ccc([N+](=O)[O-])cc1 (stereo not given),5,-4,2,0,6,nt,nt,
CCCc1cc(=O)n2nc(N3CCC(C(=O)Nc4cccc(C(C)=O)c4)CC3)sc2n1,1,-8,5,1,5,nt,nt,
CC(=O)N1N=C(c2cccs2)CC1c1ccco1 (stereo not given),5,1,-3,-3,14,nt,nt,
CCOC(=O)C(C(=O)OCC)c1cc(Br)c2noc3c2c1C(=O)c1ccccc1-3,48*,22*,22,32*,8,25,nt,PRMT1 confirm=53*;SIAE confirm=-2
Cc1ccc([N+](=O)[O-])cc1-c1[nH]c(-c2ccc(O)c(O)c2)nc1-c1ccccc1,69*,34*,27,1,11,85*,nt,SIAE confirm=-17
Nc1ccc(CCCC(=O)NCc2cccnc2)cc1,-2,2,0,1,0,nt,nt,
SMILES,HTRA1 inh,SIAE inh,ABHD4 inh,PRMT1 inh,TCR CD3 inh,HTRA1 conf,ABHD4 confirm,others
CCOc1cccc(CNc2ccc(O)cc2)c1OCc1ccccc1Cl,52*,30*,55*,10,24*,15,31*,BSA TAMRA ctr=-8;TCR-CD3 conf=-1;SIAE confirm=10
COc1ccc(/C=N/c2oc(C)c(C)c2C#N)c(OC)c1,5,10,-3,-2,7,nt,nt,
COc1cc2nc(Nc3ccc(C)c(Cl)c3)nc(N)c2cc1OC,36*,58*,42*,-2,0,46*,66*,SIAE confirm=62*
Cn1cccc1/C=N/N1CCN(c2ccccc2)CC1,2,4,3,2,1,nt,nt,
O=C1CCCC(O)=C1N=Nc1c(Cl)cc(C(F)(F)F)cc1Cl,72*,89*,62*,4,26*,1,-3,BSA TAMRA ctr=-7;TCR-CD3 conf=-3;SIAE confirm=4
CCN(CC)c1ccc(N=Cc2c(C)[nH]c3ccccc23)cc1,50*,14,36*,14,-5,22,30*,
CSCCC(N=C1NS(=O)(=O)c2ccccc21)C(=O)N1CCCC(C(N)=O)C1 (stereo not given),0,-7,4,0,0,nt,nt,
Cc1cc2cc(CNC(=O)Nc3cccc(Cl)c3)ccc2n1C,39*,26*,46*,10,55*,6,-10,BSA TAMRA ctr=5;TCR-CD3 conf=1;SIAE confirm=-6
O=C(C1=C(O)C(=O)N(c2ncccn2)C1c1cccc(Cl)c1)c1ccco1 (stereo not given),4,8,20,7,-7,nt,nt,
O=C1C=C(Nc2cccc3cccnc23)c2ccccc2C1=O,42*,19*,59*,9,14,39*,25,SIAE confirm=4
CN(C)S(=O)(=O)c1cccc(NC(=S)N/N=C/c2ccc(O)c(O)c2O)c1,45*,35*,32*,36*,51*,49*,82*,PRMT1 confirm=84*;SIAE confirm=27*
O=C(O)c1cc(O)c2c(c1)[C@H]([C@H]1c3cc(C(=O)O)cc(O)c3C(=O)c3c(O[C@@H]4O[C@H](CO)[C@@H](O)[C@H](O)[C@H]4O)cccc31)c1cccc(OC3O[C@H](CO)[C@@H](O)[C@H](O)[C@H]3O)c1C2=O (stereo not given in full),40*,74*,60*,37*,137*,19,5,BSA TAMRA ctr=-14;TCR-CD3 conf=135*;PRMT1 confirm=13
N#C/C(=C/c1ccc(O)c(O)c1)c1nc2ccccc2[nH]1,65*,29*,58*,42*,36*,94*,65*,BSA TAMRA ctr=-12;TCR-CD3 conf=48*;PRMT1 confirm=37*;SIAE confirm=51*
COC(=O)c1ccc(-c2cccc(CN3CCN(c4ncc(Cc5ccccc5)cn4)CC3)c2)cc1,nt,-6,6,5,-5,nt,nt,
CCOC(=O)N1CCN(C(=O)C[C@@H]2C(=O)N(Cc3ccc(OC)cc3)C3=CCN(C(=O)OC(C)(C)C)C[C@]32C(=O)OCC)CC1,nt,-2,-5,3,nt,nt,nt,

# Source: PubChem
